Laboratory results: the EternaBench riboswitch data

Test system: MS2 coat protein
Experiment: apparent Kd, MS2 coat protein; higher = weaker binding; RNA-MaP array; FMN 200 µM where present
Procedure, shortened: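 Apparent Kd: the median of filtered binding-curve fits from single clusters. Designs were transcribed on Illumina sequencing-chip clusters by stalled E. coli RNA polymerase and titrated with SNAP-549-labelled MS2 coat protein from 0.7 or 1.5 nM, doubling to 3 µM, in 100 mM Tris-HCl pH 7.5, 80 mM KCl, 4 mM MgCl2, BSA, DTT, yeast tRNA and Tween-20. Each series ran without and then with constant ligand, and green signal was normalised to red-channel RNA signal and control-cluster median Fmax.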

[1] = designed as: ON switch for flavin mononucleotide, no ligand
[2] = ligand present: flavin mononucleotide, designed as: ON switch for flavin mononucleotide
[3] = designed as: OFF switch for flavin mononucleotide, no ligand
[4] = ligand present: flavin mononucleotide, designed as: OFF switch for flavin mononucleotide

| Sequence | apparent Kd [1] [nM] | apparent Kd [2] [nM] | apparent Kd [3] [nM] | apparent Kd [4] [nM] |
| --- | --- | --- | --- | --- |
| AAUACAUGAGGAUCACCCAUGUUAUGUUCAAACAAUAUGAGUGAGGAUAUACUGAGUUAGUUAUGGUAGAAGGCACUGGGUUCA | 56.3 | 36.2 | – | – |
| CCUCUACAUGAGGAUCACCCAUGUGAGGAUAUCUCGGAGCAACCACUUAAGGCGCUCCAGAGAAGGCACGUGUA | – | – | 20.6 | 28.9 |
| UGGUAGUAGGGAGGAUAUGGGAAGAUACAUGAGGAUCACCCAUGUUUAAGAAUGCCGAGAGGCAACUAGAAGGCCCUAGUACCU | 324 | 23.7 | – | – |
| CUUUUGUGAGGAUAUUCGUAGUAGGGUCAUGGCACUAUUACGGAGAAGGCACAUGAGGAUCACCCAUGUACCUU | – | – | 15.1 | 26.4 |
| UAAUAAUUAUGAGGAUAUAUACAACAUGAGGAUCACCCAUGUACCCAUGUAGUAGAAGGCAUAUUUUUAUUUAAUAAUAUAAUU | 79.4 | 33.9 | – | – |
| UUAGCAACAUGAGGAUCACCCAUGUAGGAUAUCGCUAUUGUAAUCAUGAAACAUGAUUACAAUAGCGAGAAGGACAUAUGCUGG | – | – | 22.4 | 19.5 |
| CCUUAGUCAGGAUAUACAUGAGGAUCACCCAUGUAAAAUUUUAAUUUAAUUUUAAGGUGUAGAAGGGACCACCC | – | – | 26.3 | 22.6 |
| UCUGCCGCCGUGAGGAUAUGCCCAAAAAAACGCGGGCAGAAGGCACAUGAGGAUCACCCAUGUCCCGCGGUUUU | – | – | 19.5 | 34.1 |
| UAUUUUAACUAAGGAUAUCUAUAUUAUGUUGAAACAUGAGGAUCACCCAUGUUCAUGAUAUUAUAGGAGAAGGUAGAUGAAUAA | 6.59 | 5.44 | – | – |
| CCCACGAAAGUCGAACGAUGAUGGAGAAGGACUAUAACAUGACAUGAGGAUCACCCAUGUGCCAAGUAGGAUAUCCAUCAUGGG | – | – | 5.97 | 5.34 |
| CUGAAGUCAGGAUAUCGUUAAUUUAGUUGUUUGUAUUAGUUCGAGAAGGGACAUGAGGAUCACCCAUGUAAGUC | – | – | 33.9 | 45.9 |
| GUUAUGUCAGGAUAUGCUUAUGGUGGGUGCUCAGACAUGAUGCAGAAGGGACAUGAGGAUCACCCAUGUACUGU | – | – | 593 | 435 |
| UAUGGUAAAGUCAGGAUAUACGUACAUCAUUCUAGGUAGAAGGGACAUGAGGAUCACCCAUGUAUGGUAGUGUU | – | – | 62.2 | 67.6 |
| UGAUAGCACAGAGGAUAUGCGUAGUGUUAUCUCUACAUGAGGAUCACCCAUGUAGAAGGCUGUGCUAUCUAAGUCGGAAACGAU | – | – | 6.19 | 9.86 |
| CCAGCGUAUGUGAGGAUAUGCUGGUCCUUGGAUCAGCAGAAGGCACAUGAGGAUCACCCAUGUGGAAACGUUGG | – | – | 18.7 | 63.5 |
| UGUUUCUUGUAAGGAUAUACUAGCGAUAAGCUAGUAGAAGGUACUGUCUUUUGUAUCUCAUAUUUACAUGAGGAUCACCCAUGU | 9.41 | 8.07 | – | – |
| UGUGCACUAGGAUAUGCGUAAGCUGAUACGUCAGCAGGUCUACAUGAGGAUCACCCAUGUAGAAGGAGUGUACU | – | – | 17.1 | 16.9 |
| GAAGCCUGAGAGAAGGGCCACAUGAGGAUCACCCAUGUGUGCUCUCCUGUGGCAGGAUAUCUAUGGGCUGACUGGCUAAUCCAU | – | – | 6.84 | 4.6 |
| AUACGGGCUAACAUGAGGAUCACCCAUGUGUUAUACUUAAUAUAGGAUAUGUUUAUACUUUUUGGGCAGAAGGAUGGCCCGUAU | 53.5 | 44.9 | – | – |
| UUUUAACAUGAGGAUCACCCAUGUGAGGAUAUCGUUAUUUAUAUUAAUAUUAAUAAAACGAGAAGGCACAUUUU | – | – | 112 | 141 |
| GGUGUCAUCGAGAAGGCCUCAACAUGAGGAUCACCCAUGUUGUAAUAUGGGAGGAUAUCGAUGAUACAGCUACGUUUCGUAGCG | 19.9 | 6.57 | – | – |
